Compound activity from PubChem.
In the library only some 3.1% were active in any assay of this set; here they are far more common.
aDG glyco up = increases alpha dystroglycan glycosylation; Pro5-aDG cells, alpha-DG glycosylation AlphaScreen (IIH6); 0% Pro5, 100% B10-LARGE cell signal; activation, % at 10 µM; hit rate 0.22% among 360,000;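 active means activation of at least 8% versus controls, or a plate z-score of at least 8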;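 further: Pro5 are CHO cells carrying HIG-tagged alpha-DG that lacks glycosylation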
Hep lipid drop = modulators of hepatic lipid droplet formation | inhibition, % at 6.5 µM | AML12 mouse hepatocytes, oleate lipid droplets, BODIPY imaging | hit rate 0.4% among 240,000 | AID 1656;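 active means lipid droplet intensity inhibited by at least 50%, with more than 500 cells counted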
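Assay system: AML12 mouse liver cells | Compound: 6.5 µM single-point dosing | Schedule: Overnight exposure | Technique: Fluorescence imaging, 20x objective, two fields per well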
ADAM10 inh = ADAM10 inhibition, QFRET primary screen. hit rate 0.62% among 370,000. inhibition, % at 7 µM. AID 720582. O14672. recombinant ADAM10, EDANS/DABCYL FRET peptide cleavage, 3 h;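 active means inhibition above a per-campaign cutoff equal to the mean of compounds falling between control-based bounds plus 3 SD, cut at about 20% in these data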;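 further: 0% = DMSO wells while the 100% control is not disclosed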
Target sequence (O14672 214-748 limits assumed): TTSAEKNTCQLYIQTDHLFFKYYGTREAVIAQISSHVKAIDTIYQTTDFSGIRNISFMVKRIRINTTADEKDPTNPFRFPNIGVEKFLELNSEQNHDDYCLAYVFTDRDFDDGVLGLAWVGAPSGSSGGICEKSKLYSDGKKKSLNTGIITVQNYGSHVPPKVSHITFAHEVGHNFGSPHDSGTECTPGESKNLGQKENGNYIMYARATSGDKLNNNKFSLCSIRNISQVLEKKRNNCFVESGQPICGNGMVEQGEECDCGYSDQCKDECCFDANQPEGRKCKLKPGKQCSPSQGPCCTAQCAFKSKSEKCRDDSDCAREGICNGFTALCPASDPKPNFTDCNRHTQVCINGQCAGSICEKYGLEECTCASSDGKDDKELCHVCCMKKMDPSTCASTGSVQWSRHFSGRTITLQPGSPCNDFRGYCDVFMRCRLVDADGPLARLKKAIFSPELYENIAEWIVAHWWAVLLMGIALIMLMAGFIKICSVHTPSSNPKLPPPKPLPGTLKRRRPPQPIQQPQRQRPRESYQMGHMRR
V-ATPase pH = regulators of yeast V-ATPase proton transport; AID 504577; S. cerevisiae, pHLuorin cytosolic pH fluorescence; hit rate 0.37% among 350,000; response, % at 10 µM; in the data active means response mostly above about 7.3%, no sharp cut-off; inactive means mostly below about 5.4%; further: actives read high
ADAM17 inh = inhibits human ADAM17; inhibition, % at 6.95 µM; recombinant ADAM17, EDANS/DABCYL FRET peptide cleavage; hit rate 0.83% among 370,000; AID 720648;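 active means inhibition above the mean of compounds lying between control limits plus 3 SD, set per campaign, cut at about 8.5% in these data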;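 further: 0% = DMSO-only wells as the low control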
MPTP block = inhibitors of mitochondrial permeability transition pore. hit rate 1.4% among 360,000. inhibition, % at 10 µM. AID 602449. isolated mouse mitochondria, Ca2+ swelling absorbance, 30 min;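 active means inhibition of 50% or more, scaled per plate between neutral and stimulator controls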;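 further: 0% = DMSO wells given calcium and 100% = 1 mM EGTA wells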
aDG glyco conf = confirmation of alpha dystroglycan glycosylation activators; shares compounds with aDG glyco up; Pro5-aDG cells, alpha-DG glycosylation, IIH6 AlphaLISA; scaled to LARGE-overexpressing B10 cells as 100%; activation, % at 10 µM (by protocol); hit rate 17% among 600; AID 651671;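 active means activation of at least 7% in one or more replicates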;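 further: cells exposed to compound for two days before detection; 0% = DMSO-treated Pro5 cells and 100% = DMSO-treated B10-LARGE cells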
* = called active by the depositor.

What do the screens show for `CC1Sc2ccc(C(=O)NCc3ccccn3)cc2NC1=O` (stereo unspecified)?
aDG glyco up: 5.5*; ADAM10 inh: -10; V-ATPase pH: -1; ADAM17 inh: -1; MPTP block: -1; aDG glyco conf: 1

What do the screens show for `O=C(NCc1ccccc1)C(c1ccccc1)N(C(=O)c1csnn1)C1CCCC1` (stereo unspecified)?
aDG glyco up: 0; Hep lipid drop: 40; ADAM10 inh: -10; V-ATPase pH: 1; ADAM17 inh: -1; MPTP block: 0

What do the screens show for `Cc1cccc(-n2c(CCn3nc(C)c([N+](=O)[O-])c3C)n[nH]c2=S)c1`?
aDG glyco up: 0; Hep lipid drop: -15; ADAM10 inh: 3; V-ATPase pH: -5; ADAM17 inh: -5; MPTP block: 0

How did CN1CCc2c(sc(NC(=O)C3CCCCC3)c2C(N)=O)C1 do in these assays?
aDG glyco up: 0; Hep lipid drop: -18; ADAM10 inh: -36; V-ATPase pH: -3; ADAM17 inh: -10; MPTP block: -1

How did CN1N=C(N)c2cn(C3OC(COP(=O)(O)O)C(O)C3O)c3ncnc1c23 (stereo unspecified) do in these assays?
aDG glyco up: 82*; ADAM10 inh: -309; V-ATPase pH: 0; ADAM17 inh: -72; MPTP block: 1; aDG glyco conf: 23*

How did CCOC(=O)N/N=C\c1ccc([N+](=O)[O-])s1 do in these assays?
aDG glyco up: 6.5*; Hep lipid drop: -28; ADAM10 inh: -3; V-ATPase pH: 0; ADAM17 inh: 1; MPTP block: 0; aDG glyco conf: 4.7*

What do the screens show for `O=C(N[C@@H]1CCC(=O)N(CC[C@H](Sc2ccc(Br)cc2)c2ccccc2)CC1)OCc1ccccc1`?
aDG glyco up: 9.1*; ADAM10 inh: 11; V-ATPase pH: -1; ADAM17 inh: 1; MPTP block: 1; aDG glyco conf: 1

Results for Clc1ccc(SCc2cc(N3CCOCC3)nc(-c3ccccn3)n2)cc1 ?
aDG glyco up: 8.5*; Hep lipid drop: -9; ADAM10 inh: -3; V-ATPase pH: 1; ADAM17 inh: -5; MPTP block: -1; aDG glyco conf: 4.0*

What do the screens show for `Cc1cccc(Nc2nc(N)nc(CN3CCN(c4ccc(F)cc4)CC3)n2)c1`?
aDG glyco up: 12*; ADAM10 inh: 6; V-ATPase pH: -9; ADAM17 inh: 1; MPTP block: -1; aDG glyco conf: 1

What do the screens show for `CCCCCCCCN1C(=O)[C@@H](CC(=O)NCC2CCCCC2)C[C@@]2(C(=O)OC)C1=C[C@H](C(C)C)O[C@@H]2C1CC1`?
ADAM10 inh: 1; ADAM17 inh: -6

How did CC[C@]1(C(=O)OC)[C@H]2C(=O)N(C)C(=O)[C@H]2[C@H]2CN=C(SCc3ccc(C(=O)OC)cc3)N21 do in these assays?
aDG glyco up: 5.9*; ADAM10 inh: 0; V-ATPase pH: -1; ADAM17 inh: 0; MPTP block: -3; aDG glyco conf: 1

How did Cc1ccc2nc(N(CCCN(C)C)C(=O)CN3C(=O)c4ccccc4C3=O)sc2c1 do in these assays?
aDG glyco up: 0; Hep lipid drop: -8; ADAM10 inh: 2; V-ATPase pH: 0; ADAM17 inh: -2; MPTP block: 0

Results for CN(C)C(=O)c1cn(-c2ccccc2)nc1-c1cccs1 ?
aDG glyco up: 62*; Hep lipid drop: -7; ADAM10 inh: -7; V-ATPase pH: 0; ADAM17 inh: -5; MPTP block: 0; aDG glyco conf: 0

How did Cc1cc(C)n(-c2nc(NCCC(C)C)c3c4c(sc3n2)COC(C)(C)C4)n1 do in these assays?
aDG glyco up: 4.8*; Hep lipid drop: 0; ADAM10 inh: -45; V-ATPase pH: 2; ADAM17 inh: -18; MPTP block: 16; aDG glyco conf: 3

How did O=C(O)c1cc(NC(=O)c2ccc(Cl)c([N+](=O)[O-])c2)cc(C(=O)O)c1 do in these assays?
aDG glyco up: 0; Hep lipid drop: 3; ADAM10 inh: -8; V-ATPase pH: -1; ADAM17 inh: 3; MPTP block: 0

Results for CC(C)NC(=O)N[C@@H]1C[C@@H]2O[C@H](CO)CC[C@@H]2O[C@@H]1CCc1ccc(-c2ccccc2F)cc1 ?
ADAM10 inh: 2; ADAM17 inh: 1

How did Cc1cccnc1CCNC(=O)CCc1nnc(CCc2ccccc2)o1 do in these assays?
aDG glyco up: 3.3*; Hep lipid drop: -2; ADAM10 inh: 12; V-ATPase pH: 2; ADAM17 inh: 4; MPTP block: 2; aDG glyco conf: 1

How did COc1ccc(N=C2SC(CC(=O)Nc3ccccc3OC)C(=O)N2Cc2ccco2)cc1 (stereo unspecified) do in these assays?
aDG glyco up: 0; Hep lipid drop: -50; ADAM10 inh: 15; V-ATPase pH: -2; ADAM17 inh: 7; MPTP block: -1

How did COC(=O)N1CCCC1c1cccc2[nH]cc(C)c12 (stereo unspecified) do in these assays?
ADAM10 inh: -12; ADAM17 inh: -6

Results for COc1ccc(CN2C(=O)N3Cc4ccc(C)cc4C3CS2(=O)=O)cc1 (stereo unspecified) ?
ADAM10 inh: 3; ADAM17 inh: 2

Results for O=C(Nc1cccc(Cl)c1)OCCOc1ccccc1 ?
aDG glyco up: 0; Hep lipid drop: -28; ADAM10 inh: 9; V-ATPase pH: -3; ADAM17 inh: 5; MPTP block: 3

Results for O=C(COc1ccc(NS(=O)(=O)c2ccc(F)cc2)cc1)N1CCOCC1 ?
aDG glyco up: 11*; Hep lipid drop: 14; ADAM10 inh: 1; V-ATPase pH: 2; ADAM17 inh: -3; MPTP block: 2; aDG glyco conf: -1

Results for CC(C)N1CCc2c(sc(NC(=O)C3CCCCC3)c2C(N)=O)C1 ?
aDG glyco up: 8.2*; Hep lipid drop: -5; ADAM10 inh: -63; V-ATPase pH: 2; ADAM17 inh: -16; MPTP block: -1; aDG glyco conf: -1

What do the screens show for `CCCCOc1ccc(C(=O)Nc2cccc(C)n2)cc1`?
aDG glyco up: 6.3*; ADAM10 inh: -1; V-ATPase pH: -5; ADAM17 inh: -4; MPTP block: 0; aDG glyco conf: -1

How did CN(Cc1ccccc1)C(=O)OCc1cn(Cc2cccc(Cl)c2)nn1 do in these assays?
ADAM10 inh: -14; ADAM17 inh: -9

How did O=C(NCCc1ccccc1)c1ccc(-c2ccc(F)cc2)o1 do in these assays?
aDG glyco up: 5.1*; Hep lipid drop: -8; ADAM10 inh: -4; V-ATPase pH: -6; ADAM17 inh: -3; MPTP block: 2; aDG glyco conf: -1
